This note sets out measurements from ChEMBL document CHEMBL1811830, “Synthesis, structure and cytotoxicity of 3-C, N, S, Se substituted benzo[b]selenophene derivatives” (Eur J Med Chem, 2011).

The subject of data set [1] is NIH3T3. In words: (§1) Cytotoxicity against mouse NIH/3T3 cells after 72 hrs by MTT assay. Format: cell-based. As to conditions: nih3t3, 72 h. The method, boiled down:
(§2)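 Cells from passages 1–4 after thawing, seeded at about 2–5·10⁴ cells/mL with compounds added immediately. Incubation 72 h, 37 °C, 5% CO₂. MTT read-out: medium replaced with fresh medium containing 10 mM HEPES, MTT (2 mg/mL in HBSS) added for 3 h. Dissolved in DMSO plus glycine buffer pH 10.5, absorbance 540 nm. TD50 = concentration giving 50% cell kill, averaged from CV and MTT.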

For data set [2], the system named is HT-1080. As to the kind of experiment: Cytotoxicity against human HT1080 cells assessed as nitric oxide concentration at 100 ug/ml after 72 hrs by crystal violet coloration assay (reference value: 100%). Format: functional.
For data set [3], the system named is HT-1080. As to the kind of experiment: Cytotoxicity against human HT1080 cells after 72 hrs by MTT assay. It counts as functional. As to conditions: for CC50: HT-1080, 72 h, read-out: TD50 (the source's name). The method, boiled down:
as §2

The subject of data set [4] is MG-22A. As to the kind of experiment: Cytotoxicity against mouse MG-22A cells after 72 hrs by MTT assay. Format: functional. As to conditions: for CC50: read-out: TD50 (the source's name). The method, boiled down:
as §2
For orientation: Tetrazolium dyes change colour on reduction, which living cells bring about.

In data set [5] the test system is MG-22A. In words: Cytotoxicity against mouse MG-22A cells assessed as nitric oxide concentration at 100 ug/ml after 72 hrs by crystal violet coloration assay (reference value: 100%). Format: functional.
Data set [6] is described as follows: as §1. It counts as cell-based, NIH3T3. As to conditions: NIH/3T3 cells, read-out: TD50. In short, it runs like this: as §2
In data set [7] the test system is HT-1080. In words: Induction of apoptosis in human HT1080 cells assessed as change in cell morphology after 72 hrs by acridine orange staining based fluorescence microscopic analysis. It counts as functional. The method, boiled down: (§3)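 Adherent cells treated 72 h, 37 °C, 5% CO₂, in 96-well plates. Stained 2 min with acridine orange 10 μg/mL in PBS pH 7.4, washed once with PBS, then viewed in PBS by inverted fluorescence microscopy. Chromatin condensation shown by DNA staining: living cells green, apoptotic cells orange/yellow, necrotic cells red.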

In data set [8] the test system is HT-1080. As to the kind of experiment: Induction of mitochondria mediated apoptosis in human HT1080 cells assessed as change in cell phenotype after 72 hrs by acridine orange staining based fluorescence microscopic analysis. It counts as functional. The method, boiled down: as §3
The test system of data set [9] is HT-1080. In words: Induction of apoptosis in human HT1080 cells assessed as change in cell phenotype after 72 hrs by acridine orange staining based fluorescence microscopic analysis. It counts as functional. In short, it runs like this:
as §3

Data set [10] relates to NIH3T3. As to the kind of experiment: Induction of apoptosis in mouse NIH/3T3 cells after 72 hrs by acridine orange staining based fluorescence microscopic analysis. It counts as cell-based. To be noted: nih3t3, 72 h. In short, it runs like this:
as §3

The subject of data set [11] is HT-1080. As to the kind of experiment: Induction of apoptosis in human HT1080 cells assessed as nucleus fragmentation after 72 hrs by acridine orange staining based fluorescence microscopic analysis. Format: functional, cell-based. The method, boiled down: as §3

Converted amounts (≈) assume the structure as drawn. The source made the active and inactive calls. The calls are words filed in the database; no cut-off is given here.

On to `CCOC(=O)c1[se]c2ccccc2c1-c1ccc(OC(C)C)cc1`, for which the values for the Activity result in the data set with NIH3T3 [1], in the data set on HT-1080 [2] and with MG-22A [5] were “Non-toxic”, 9% and 15%, respectively. Moreover, the outcome in the data set with HT-1080 [3] and with MG-22A [4] was inactive.
For the compound `Cc1csc2nc3c([se]c4ccccc43)c(=O)n12`, the CC50 at 72 h in data set [6] came to 21 µg/mL (≈ 65.8 µM). For the same compound, the Activity is 2% in the data set with HT-1080 [2] and 4% in the data set with MG-22A [5]. In addition, the result in the data set on HT-1080 [3] and with MG-22A [4] was inactive.
Turning to `CCOC(=O)c1[se]c2ccccc2c1Nc1cccnc1`, the CC50 at 72 h in data set [6] was 1000 µg/mL (≈ 2900 µM). In addition, the Activity in the data set on HT-1080 [2] is recorded as 12%; with MG-22A [5], 9%. In addition, the outcome in the data set with HT-1080 [3] and with MG-22A [4] was inactive.
Turning to `CCOC(=O)c1[se]c2ccccc2c1Br`, the CC50 at 72 h in data set [6] was found to be 896 µg/mL (≈ 2700 µM). Besides, the Activity in the data set with HT-1080 [2] is reported as 14%; in the data set on MG-22A [5], 40%. In addition, the outcome with HT-1080 [3] was inactive. Besides, in the data set with MG-22A [4], the CC50 is 40.5 µg/mL (≈ 122 µM).
Turning to `O=c1c2[se]c3ccccc3c2nc2cnccn12`, the CC50 at 72 h in data set [6] was 27 µg/mL (≈ 89.9 µM). For the same compound, the Activity with HT-1080 [2] was found to be 2%; with MG-22A [5], 7%. Moreover, the result in the data set on HT-1080 [3] and with MG-22A [4] was inactive.
Regarding `CCOC(=O)c1[se]c2ccccc2c1C#CC1=CCCCC1`, the CC50 at 72 h in [6] came out at 120 µg/mL (≈ 336 µM). Besides, the Activity in the data set on HT-1080 [2] and in the data set with MG-22A [5] was 200% each time. The figures for the CC50 in the data set on HT-1080 [3] and in the data set on MG-22A [4] were 32.5 µg/mL (≈ 91 µM) and 32 µg/mL (≈ 89.6 µM), respectively.
On to `O=c1c2[se]c3ccccc3c2nc2c3ncccc3ccn12`, for which the CC50 at 72 h in data set [6] stood at 56 µg/mL (≈ 160 µM). For the same compound, the Activity is on record as 20% in the data set on HT-1080 [2] and 3% with MG-22A [5]. In addition, the outcome in the data set on HT-1080 [3] and in the data set on MG-22A [4] was inactive.
Regarding `CCOC(=O)c1[se]c2ccccc2c1-c1ccc(C)s1`, the CC50 at 72 h in data set [6] was found to be 15 µg/mL (≈ 42.9 µM). Further, the Activity in the data set on HT-1080 [2] and in the data set with MG-22A [5] was 350% throughout. Also, the CC50 in the data set with HT-1080 [3] was 16 µg/mL (≈ 45.8 µM); in the data set with MG-22A [4], 19.5 µg/mL (≈ 55.8 µM).
Take `CCOC(=O)c1[se]c2ccccc2c1C#Cc1ccccc1`: in data set [6], the CC50 at 72 h was determined as 614 µg/mL (≈ 1740 µM). The Activity with HT-1080 [2] worked out at 15%; with MG-22A [5] it was 10%. In addition, the CC50 in the data set on HT-1080 [3] was found to be 76 µg/mL (≈ 215 µM); with MG-22A [4], 87 µg/mL (≈ 246 µM).
Regarding `CCOC(=O)c1[se]c2ccccc2c1-c1ccsc1`, the CC50 at 72 h in [6] is 31 µg/mL (≈ 92.5 µM). In addition, the Activity came to 13% in the data set on HT-1080 [2] and 14% with MG-22A [5]. For the same compound, the result in the data set on HT-1080 [3] and in the data set with MG-22A [4] was inactive.
In the case of `O=c1c2[se]c3ccccc3c2nc2sc3ccccc3n12`, in [6], the CC50 at 72 h is 27 µg/mL (≈ 76 µM). For the same compound, the Activity was determined as 2% in the data set on HT-1080 [2] and 3% in the data set on MG-22A [5]. The CC50 in the data set on HT-1080 [3] came to 8.5 µg/mL (≈ 23.9 µM); in the data set on MG-22A [4] it was 9.5 µg/mL (≈ 26.7 µM). In the data set on HT-1080 [7], the outcome was Active.
For the compound `CCOC(=O)c1[se]c2ccccc2c1-c1ccc(C#N)cc1`, in [6], the CC50 at 72 h worked out at 684 µg/mL (≈ 1930 µM). Besides, the results for the Activity in the data set on HT-1080 [2] and with MG-22A [5] were 8% and 7%, respectively. The outcome with HT-1080 [3] and in the data set with MG-22A [4] was inactive.
For the compound `O=c1c2[se]c3ccccc3c2nc2c(Cl)cc(C(F)(F)F)cn12`, the CC50 at 72 h in [6] stood at 31 µg/mL (≈ 77.2 µM). Further, the results for the Activity in the data set with HT-1080 [2] and in the data set on MG-22A [5] were 2% and 8%, respectively. Besides, the CC50 in the data set with HT-1080 [3] was determined as 3.5 µg/mL (≈ 8.71 µM); in the data set on MG-22A [4], 2.75 µg/mL (≈ 6.85 µM). The result in the data set with HT-1080 [8] was Active.
Regarding `CCOC(=O)c1[se]c2ccccc2c1-c1cc(F)c(F)c(F)c1`, in [6], the CC50 at 72 h came out at 100 µg/mL (≈ 261 µM). Further, the Activity in the data set with HT-1080 [2] is 6%; with MG-22A [5], 12%. Besides, the outcome in the data set with HT-1080 [3] was inactive. For the same compound, the CC50 in the data set with MG-22A [4] worked out at 81.5 µg/mL (≈ 213 µM).
For `O=c1c2[se]c3ccccc3c2nc2ccccn12`, the outcome in the data set on HT-1080 [9] was Active. The CC50 at 72 h in data set [6] is 31 µg/mL (≈ 104 µM). The Activity entry in the data set on NIH3T3 [10] is given as “Toxic”; with HT-1080 [2], 5%; with MG-22A [5], 7%. Also, the CC50 with HT-1080 [3] and in the data set with MG-22A [4] was 3 µg/mL (≈ 10 µM) in each case.
Regarding `O=c1c2[se]c3ccccc3c2nc2ccc(Cl)cn12`, in the data set with HT-1080 [11], the result was Active. Besides, the CC50 at 72 h in [6] was 32 µg/mL (≈ 95.9 µM). The Activity entry in the data set on NIH3T3 [10] was “Toxic”; with HT-1080 [2], 3%; in the data set with MG-22A [5] it was 40%. Besides, the CC50 in the data set on HT-1080 [3] and in the data set with MG-22A [4] was 3 µg/mL (≈ 8.99 µM) each time.
As for `CCOC(=O)c1[se]c2ccccc2c1-c1ccccc1`, the CC50 at 72 h in [6] worked out at 16 µg/mL (≈ 48.6 µM). The Activity with HT-1080 [2] was found to be 25%; with MG-22A [5] it was 23%. The CC50 in the data set on HT-1080 [3] turned out to be 65 µg/mL (≈ 197 µM). Further, the result with MG-22A [4] was inactive.
Take `CCOC(=O)c1[se]c2ccccc2c1Sc1ncccn1`: in [6], the CC50 at 72 h amounted to 840 µg/mL (≈ 2310 µM). The Activity with HT-1080 [2] was found to be 8%; with MG-22A [5] it was 7%. The outcome in the data set on HT-1080 [3] and in the data set with MG-22A [4] was inactive.
